# Source: ChEMBL document CHEMBL3853320, “Discovery of Imidazoquinolines as a Novel Class of Potent, Selective, and in Vivo Efficacious Cancer Osaka Thyroid (COT) Kinase Inhibitors” (J Med Chem, 2016)
# Experiments:
# [1] = Equilibrium solubility of the compound at pH 6.8 after 16 hrs by mass spectrometric analysis; format: physicochemical; conditions: buffer
# [2] = Equilibrium solubility of the compound at pH 4 after 16 hrs by mass spectrometric analysis; format: physicochemical; conditions: buffer
# [3] = biological target: T1, Mitogen-activated protein kinase kinase kinase 8 (Homo sapiens, UniProt P41279); assay: Inhibition of human COT (66 to 395 residues) expressed in Sf21 cells using 5-Fluo-Ahx-AGAGSGQLIDSNleANSFVGTR-NH2 as substrate after 60 mins by caliper microfluidic mobility shift assay
# T1 sequence (P41279 whole entry, the tested form may be a part): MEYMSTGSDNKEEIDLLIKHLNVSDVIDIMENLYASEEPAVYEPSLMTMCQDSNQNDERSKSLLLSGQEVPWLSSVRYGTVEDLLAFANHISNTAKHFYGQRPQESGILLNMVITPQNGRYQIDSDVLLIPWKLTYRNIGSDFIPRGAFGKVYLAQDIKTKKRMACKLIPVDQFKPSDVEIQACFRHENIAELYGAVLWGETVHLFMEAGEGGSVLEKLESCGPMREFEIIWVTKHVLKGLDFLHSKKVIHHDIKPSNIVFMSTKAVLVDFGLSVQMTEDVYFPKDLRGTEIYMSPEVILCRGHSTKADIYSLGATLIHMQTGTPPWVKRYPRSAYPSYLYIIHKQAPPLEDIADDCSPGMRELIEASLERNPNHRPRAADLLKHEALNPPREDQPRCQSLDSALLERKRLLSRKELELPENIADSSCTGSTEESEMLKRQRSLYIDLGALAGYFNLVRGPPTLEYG
# [4] = Octanol-water partition coefficient, log P of the compound by shake-flask method; format: physicochemical
# [5] = Protein binding in human plasma at 5 uM after 4 hrs by rapid equilibrium dialysis method; format: ADME, cell-free; conditions: read-out: PPB (converted)
# [6] = biological target: Receptor-type tyrosine-protein kinase FLT3 (Homo sapiens, UniProt P36888, D835Y); assay: Inhibition of FLT3 (563 to 993 residues) D835Y mutant (unknown origin) after 60 mins in presence of ATP by caliper microfluidic mobility shift assay
# [7] = biological target: MAP kinase-interacting serine/threonine-protein kinase 2 (Homo sapiens, UniProt Q9HBH9); assay: Inhibition of MKNK2 (unknown origin) after 60 mins in presence of ATP by caliper microfluidic mobility shift assay
# Sequence of MAP kinase-interacting serine/threonine-protein kinase 2 (Q9HBH9 whole entry): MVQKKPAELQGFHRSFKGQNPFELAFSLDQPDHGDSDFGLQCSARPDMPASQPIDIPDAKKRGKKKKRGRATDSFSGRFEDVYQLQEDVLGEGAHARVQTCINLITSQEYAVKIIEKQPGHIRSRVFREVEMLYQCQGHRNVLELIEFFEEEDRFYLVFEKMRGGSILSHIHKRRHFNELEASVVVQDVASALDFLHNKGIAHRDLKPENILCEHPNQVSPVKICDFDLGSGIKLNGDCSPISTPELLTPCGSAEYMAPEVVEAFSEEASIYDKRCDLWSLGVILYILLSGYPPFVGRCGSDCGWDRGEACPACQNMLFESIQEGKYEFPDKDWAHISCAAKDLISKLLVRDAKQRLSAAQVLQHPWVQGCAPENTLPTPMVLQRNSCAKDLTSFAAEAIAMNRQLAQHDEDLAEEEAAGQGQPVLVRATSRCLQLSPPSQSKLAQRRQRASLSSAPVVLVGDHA
# [8] = Inhibition of NFkappaB pathway in LPS-stimulated human PBMC assessed as reduction in p65 phosphorylation incubated for 60 mins followed by LPS stimulation for 12 mins by flow cytometric analysis analysis
# Summary of the method: (§1)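 Primary human PBMCs were stimulated with LPS. Read-outs were pERK, TNFα release, or p65 phosphorylation, each reported as IC50.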
# [9] = biological target: T1, Mitogen-activated protein kinase kinase kinase 8; assay: Inhibition of COT in LPS-stimulated human PBMC assessed as reduction in TNFalpha release incubated for 1 hr followed by stimulation with LPS for 4 hrs by HTRF assay; summary of the method: as §1
# [10] = biological target: T1, Mitogen-activated protein kinase kinase kinase 8; assay: Inhibition of COT in LPS-stimulated human whole blood assessed as reduction in TNFalpha release incubated for 30 mins followed by stimulation with LPS for 3 hrs by HTRF assay; format: tissue-based
# Summary of the method: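 Human whole blood was stimulated with LPS, and TNFα release was measured as IC50.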
# [11] = Inhibition of MEK/ERK signaling pathway in EGF-stimulated human A431 cells transfected with COT siRNA assessed as reduction in ERK1/2 phosphorylation incubated for 60 mins followed by stimulation with EGF for 10 mins by Western blot analysis; format: cell-based; conditions: A-431
# [12] = Inhibition of MEK/ERK signaling pathway in TNFalpha-stimulated human A431 cells transfected with COT siRNA assessed as reduction in ERK1/2 phosphorylation incubated for 60 mins followed by stimulation with TNFalpha for 10 mins by Western blot analysis; format: cell-based; conditions: A-431
# [13] = biological target: T1, Mitogen-activated protein kinase kinase kinase 8; assay: Inhibition of COT in LPS-stimulated human PBMC assessed as reduction in ERK1/2 phosphorylation incubated for 60 mins followed by LPS stimulation for 12 mins by flow cytometric analysis; summary of the method: as §1
# [14] = Drug metabolism in human liver S9 fraction assessed as 1-(2-(1-morpholinopropan-2-ylamino)benzo[d]thiazol-6-yl)-8-(pyridin-4-yl)-1H-imidazo[4,5-c][1,7]naphthyridin-4(5H)-one metabolite formation in absence of NADPH after 5 to 120 mins by LC/MS/MS analysis; format: ADME
# Summary of the method: (§2)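 Rat or human liver S9 fractions were incubated without NADPH cofactor. Loss of parent and formation of the 4-oxo metabolite M1 were monitored.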
# [15] = Clearance in wild type Sprague-Dawley rat plasma at 1 mg/kg, iv; format: ADME, organism-based
# Summary of the method: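 Male wild-type Sprague–Dawley rats were given 1 mg/kg intravenously. Clearance was derived from plasma.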
# [16] = Drug excretion in bile-duct cannulated Sprague-Dawley rat urine at 3 mg/kg, iv; format: ADME, organism-based; conditions: read-out: Drug excretion
# [17] = Metabolic stability in bile-duct cannulated Sprague-Dawley rat assessed as parent compound remaining in feces at 3 mg/kg, iv measured over 8 hrs post dose; format: ADME, organism-based; conditions: read-out: Stability
# Summary of the method: (§3)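 Bile-duct cannulated rats dosed in vivo. Parent and metabolites in each matrix were expressed as relative peak areas of the drug-related components detected, at the stated sampling time or collection period post dose.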
# [18] = Drug excretion in bile-duct cannulated Sprague-Dawley rat feces at 3 mg/kg, iv measured 8 hrs post dose; format: ADME, organism-based; conditions: read-out: Drug excretion
# [19] = Drug excretion in bile-duct cannulated Sprague-Dawley rat liver at 3 mg/kg, iv measured 8 hrs post dose; format: ADME, organism-based; conditions: in vivo
# [20] = Drug excretion in bile-duct cannulated Sprague-Dawley rat kidney at 3 mg/kg, iv measured 8 hrs post dose; format: ADME, organism-based; conditions: in vivo
# [21] = Drug metabolism in Sprague-Dawley rat liver S9 fraction assessed as 1-(2-(1-morpholinopropan-2-ylamino)benzo[d]thiazol-6-yl)-8-(pyridin-4-yl)-1H-imidazo[4,5-c][1,7]naphthyridin-4(5H)-one metabolite formation in absence of NADPH after 5 to 120 mins by LC/MS/MS analysis; format: ADME; summary of the method: as §2
# [22] = Metabolic stability in Sprague-Dawley rat liver microsomes assessed as parent compound remaining at 5 uM after 1 hr in presence of NADPH by HPLC/MS analysis; format: ADME; conditions: read-out: Stability
# [23] = Metabolic stability in bile-duct cannulated Sprague-Dawley rat assessed as parent compound remaining in blood at 3 mg/kg, iv measured 4 hrs post dose; format: ADME, organism-based; conditions: read-out: Stability; summary of the method: as §3
# [24] = Metabolic stability in bile-duct cannulated Sprague-Dawley rat assessed as parent compound remaining in urine at 3 mg/kg, iv measured over 8 hrs post dose; format: ADME, organism-based; conditions: read-out: Stability; summary of the method: as §3
# [25] = Drug excretion in bile-duct cannulated Sprague-Dawley rat bile at 3 mg/kg, iv; format: ADME, organism-based; conditions: read-out: Drug excretion
# [26] = Metabolic stability in bile-duct cannulated Sprague-Dawley rat assessed as parent compound remaining in blood at 3 mg/kg, iv measured 1 hr post dose; format: ADME, organism-based; conditions: read-out: Stability
# [27] = Metabolic stability in bile-duct cannulated Sprague-Dawley rat assessed as parent compound remaining in bile at 3 mg/kg, iv measured over 8 hrs post dose; format: ADME, organism-based; conditions: read-out: Stability
# [28] = Half life in wild type Sprague-Dawley rat liver microsomes at 5 uM preincubated for 3 mins followed by NADPH addition measured after 1 hr by HPLC/MS analysis; format: ADME
# [29] = Drug level in bile-duct cannulated Sprague-Dawley rat kidney treated with N-(1-morpholinopropan-2-yl)-6-(8-(thiophen-2-yl)-1H-imidazo[4,5-c][1,7]naphthyridin-1-yl)benzo[d]thiazol-2-amine at 3 mg/kg, iv measured 8 hrs post dose; format: ADME, organism-based; conditions: in vivo
# [30] = Drug level in bile-duct cannulated Sprague-Dawley rat bile treated with N-(1-morpholinopropan-2-yl)-6-(8-(thiophen-2-yl)-1H-imidazo[4,5-c][1,7]naphthyridin-1-yl)benzo[d]thiazol-2-amine at 3 mg/kg, iv measured 8 hrs post dose; format: ADME, organism-based; conditions: in vivo
# [31] = Drug level in bile-duct cannulated Sprague-Dawley rat liver treated with N-(1-morpholinopropan-2-yl)-6-(8-(thiophen-2-yl)-1H-imidazo[4,5-c][1,7]naphthyridin-1-yl)benzo[d]thiazol-2-amine at 3 mg/kg, iv measured 8 hrs post dose; format: ADME, organism-based; conditions: in vivo
# [32] = Drug level in bile-duct cannulated Sprague-Dawley rat urine treated with N-(1-morpholinopropan-2-yl)-6-(8-(thiophen-2-yl)-1H-imidazo[4,5-c][1,7]naphthyridin-1-yl)benzo[d]thiazol-2-amine at 3 mg/kg, iv measured 8 hrs post dose; format: ADME, organism-based; conditions: in vivo
# [33] = Drug level in bile-duct cannulated Sprague-Dawley rat blood treated with N-(1-morpholinopropan-2-yl)-6-(8-(pyridin-4-yl)-1H-imidazo[4,5-c][1,7]naphthyridin-1-yl)benzo[d]thiazol-2-amine at 3 mg/kg, iv measured 1 to 4 hrs post dose; format: ADME, organism-based; conditions: in vivo
# [34] = Drug level in bile-duct cannulated Sprague-Dawley rat bile treated with N-(1-morpholinopropan-2-yl)-6-(8-(pyridin-4-yl)-1H-imidazo[4,5-c][1,7]naphthyridin-1-yl)benzo[d]thiazol-2-amine at 3 mg/kg, iv measured over 8 hrs post dose; format: ADME, organism-based; conditions: in vivo
# [35] = Drug level in bile-duct cannulated Sprague-Dawley rat urine treated with N-(1-morpholinopropan-2-yl)-6-(8-(pyridin-4-yl)-1H-imidazo[4,5-c][1,7]naphthyridin-1-yl)benzo[d]thiazol-2-amine at 3 mg/kg, iv measured over 8 hrs post dose; format: ADME, organism-based; conditions: in vivo
# [36] = Drug level in bile-duct cannulated Sprague-Dawley rat feces treated with N-(1-morpholinopropan-2-yl)-6-(8-(pyridin-4-yl)-1H-imidazo[4,5-c][1,7]naphthyridin-1-yl)benzo[d]thiazol-2-amine at 3 mg/kg, iv measured over 8 hrs post dose; format: ADME, organism-based; conditions: in vivo
compound,measurement,setting,value
c1ccc(-c2cc3c(cn2)ncc2ncn(-c4ccc5ncccc5c4)c23)cc1,solubility thermodynamic at 16 h,[1],< 4 µM
same,solubility thermodynamic at 16 h,[2],< 4 µM
same,IC50,[3],96 nM
c1cncc(-c2cc3c(cn2)ncc2ncn(-c4ccc5nc[nH]c5c4)c23)c1,IC50,[3],670 nM
c1ccc(-c2cc3c(cn2)ncc2ncn(-c4ccc5nc[nH]c5c4)c23)cc1,IC50,[3],90 nM
Cc1nc2ccc(-n3cnc4cnc5cnc(-c6ccccc6)cc5c43)cc2s1,solubility thermodynamic at 16 h,[1],< 4 µM
same,solubility thermodynamic at 16 h,[2],< 4 µM
same,IC50,[3],80 nM
c1cnc2ccc(-n3cnc4cnc5cnc(-c6ccsc6)cc5c43)cc2c1,logP,[4],4.2
same,"fraction unbound at 4 h, 5 µM",[5],< 0.01
same,IC50,[6],< 340 nM
same,IC50,[7],< 1400 nM
same,IC50,[8],> 25000 nM
same,solubility thermodynamic at 16 h,[1],< 4 µM
same,IC50,[9],440 nM
same,IC50,[10],1780 nM
same,solubility thermodynamic at 16 h,[2],6 µM
same,IC50,[11],> 10000 nM
same,IC50,[3],20 nM
same,IC50,[12],61 nM
same,IC50,[13],540 nM
Cc1cccc(-c2cc3c(cn2)ncc2ncn(-c4ccc5nc[nH]c5c4)c23)c1,IC50,[3],200 nM
c1nc2ccc(-n3cnc4cnc5cnc(-c6cnsc6)cc5c43)cc2[nH]1,IC50,[3],160 nM
C[C@@H](CN1CCOCC1)Nc1ccc2cc(-n3cnc4cnc5cnc(-c6ccncc6)cc5c43)ccc2n1,IC50,[9],1250 nM
same,IC50,[3],38 nM
same,IC50,[13],620 nM
N#CCc1ccc(-n2cnc3cnc4cc(Cl)c(-c5ccsc5)cc4c32)cc1,logP,[4],5.4
same,IC50,[3],800 nM
CC(CN1CCOCC1)Nc1nc2ccc(-n3cnc4cnc5cnc(-c6ccncc6)cc5c43)cc2s1 (configuration not stated),Drug metabolism,[14],Metabolite_Detected
same,logP,[4],3.3
same,"fraction unbound at 4 h, 5 µM",[5],0.02
same,clearance,[15],297 mL/min/kg
same,dose excreted,[16],0.04%
same,dose excreted at 8 h,[17],37%
same,dose excreted at 8 h,[18],0.33%
same,Drug excretion,[19],0.002 %ID
same,solubility thermodynamic at 16 h,[1],60 µM
same,IC50,[9],70 nM
same,Drug excretion,[20],0.002 %ID
same,IC50,[10],600 nM
same,Drug metabolism,[21],Metabolite_Detected
same,"remaining at 1 h, 5 µM",[22],16%
same,solubility thermodynamic at 16 h,[2],> 1000 µM
same,remaining at 4 h,[23],20%
same,dose excreted at 8 h,[24],2%
same,IC50,[3],9 nM
same,dose excreted,[25],0.13%
same,remaining at 1 h,[26],49%
same,dose excreted at 8 h,[27],0%
same,IC50,[13],80 nM
same,half-life at 5 µM,[28],< 3 min
CC(CN1CCOCC1)Nc1nc2ccc(-n3cnc4c(=O)[nH]c5cnc(-c6cccs6)cc5c43)cc2s1 (configuration not stated),Drug metabolism,[29],Metabolite_Detected
same,Drug metabolism,[30],Metabolite_Detected
same,Drug metabolism,[31],Metabolite_Detected
same,Drug metabolism,[32],Metabolite_Detected
C[C@H](CN1CCOCC1)Nc1ccc2cc(-n3cnc4cnc5cnc(-c6ccncc6)cc5c43)ccc2n1,logP,[4],3.2
same,clearance,[15],221 mL/min/kg
same,solubility thermodynamic at 16 h,[1],135 µM
same,IC50,[9],30 nM
same,IC50,[10],80 nM
same,solubility thermodynamic at 16 h,[2],> 1000 µM
same,IC50,[3],4 nM
same,IC50,[13],30 nM
CC(CN1CCOCC1)Nc1nc2ccc(-n3cnc4c(=O)[nH]c5cnc(-c6ccncc6)cc5c43)cc2s1 (configuration not stated),Drug metabolism,[33],Metabolite_Detected
same,Drug metabolism,[34],Metabolite_Detected
same,Drug metabolism,[35],Metabolite_Detected
same,Drug metabolism,[36],Metabolite_Detected
